# Source: ChEMBL document CHEMBL3286332, “Synthesis and radical scavenging activity of phenol-imidazole conjugates” (Bioorg Med Chem Lett, 2014)
# Assays:
# Format in all cases: functional
# [1] = test system: Radical scavenging activity; assay: Antioxidant activity assessed as DPPH free radical scavenging activity measured as remaining DPPH at 100 uM after 60 mins by spectrophotometric analysis relative to control
# Summary of the method: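 100 μM compound in ethanol mixed 1:9 with 0.002% (w/v) ethanolic DPPH. Absorbance at 517 nm after 60 min, compared with an ethanol control. Value is percent of DPPH remaining, run in triplicate.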
# [2] = Antioxidant activity assessed as hydroxyl radical scavenging activity at 5 uM after 1 hr by 2-Deoxy-D-ribose degradation assay in presence of FeCl3 and EDTA
# Summary of the method: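 The 1 mL mixture held 10 mM KH2PO4-KOH pH 7.4, 2-deoxy-D-ribose, FeCl3 made up in 2 mM Na2EDTA, H2O2, ascorbic acid and 5 μM compound added from DMSO. It was incubated 1 h at 37 °C, then thiobarbituric acid in NaOH and trichloroacetic acid were added and it was heated 15 min at 100 °C. Absorbance was read at 535 nm. Controls: no compound (100% MDA) and no deoxyribose (blank). Triplicate.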
# [3] = Antioxidant activity assessed as hydroxyl radical scavenging activity at 5 uM after 1 hr by 2-Deoxy-D-ribose degradation assay in presence of FeCl3
# Summary of the method: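 Hydroxyl radical attack on 2-deoxy-D-ribose in 10 mM KH2PO4-KOH pH 7.4 with FeCl3 made up in buffer (no EDTA), H2O2, ascorbic acid and 5 μM compound from DMSO. Incubated 1 h at 37 °C. TBA/TCA was added, the mixture heated at 100 °C for 15 min, and MDA read at 535 nm. Result is percent protection against the compound-free control. Triplicate.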
# [4] = test system: Radical scavenging activity; assay: Antioxidant activity assessed as DPPH free radical scavenging activity after 60 mins by spectrophotometric analysis
# Summary of the method: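 Compound in ethanol, 1 to 100 μM, combined 1:9 with 0.002% (w/v) ethanolic DPPH; absorbance read at 517 nm after 60 min against an ethanol-only control. Triplicate measurements. Inhibition of discoloration expressed as percent of control; IC50 (concentration scavenging 50% of DPPH) obtained from the inhibition curve.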
# [5] = test system: Radical scavenging activity; assay: Antioxidant activity assessed as DPPH free radical scavenging activity measured as remaining DPPH at 10 uM after 5 mins by spectrophotometric analysis relative to control
# [6] = test system: Radical scavenging activity; assay: Antioxidant activity assessed as DPPH free radical scavenging activity measured as remaining DPPH at 10 uM after 2 mins by spectrophotometric analysis relative to control
# [7] = test system: Radical scavenging activity; assay: Antioxidant activity assessed as DPPH free radical scavenging activity measured as remaining DPPH at 100 uM after 5 mins by spectrophotometric analysis relative to control
Compound,DPPH remaining [1],Activity [2],Activity [3],IC50 [4],Activity [5],Activity [6],Activity [7]
COc1ccc(-n2cnc(C#N)c2N)cc1,94.2%,46%,29%,–,–,–,–
N#Cc1ncn(-c2ccc(F)cc2)c1/N=C/c1ccc(O)c(O)c1O,–,53%,34%,8.4 µM,–,–,–
COc1ccc(-n2cnc(C#N)c2/N=C/c2ccc(O)c(OC)c2)cc1,88.6%,47%,12%,–,–,–,–
COc1cc(C=O)ccc1O,97.6%,37%,30%,–,–,–,–
Cn1cnc(C#N)c1/N=C/c1ccc(O)c(O)c1,–,52%,27%,3.8 µM,–,–,–
N#Cc1ncn(-c2ccc(O)cc2)c1/N=C/c1ccc(O)c(O)c1,–,60%,38%,3.2 µM,< 50%,< 50%,–
COc1ccc(-n2cnc(C#N)c2/N=C/c2c(O)cc(O)cc2O)cc1,48.3%,62%,16%,–,–,–,–
Cn1cnc(C#N)c1/N=C/c1ccc(O)c(O)c1O,–,54%,37%,7 µM,–,–,–
Cn1cnc(C#N)c1/N=C/c1c(O)cc(O)cc1O,49.9%,54%,18%,–,–,–,–
COc1ccc(-n2cnc(C#N)c2/N=C/c2cc(O)c(O)c(O)c2)cc1,–,51%,42%,4 µM,–,–,–
O=Cc1c(O)cc(O)cc1O,91.2%,42%,36%,–,–,–,–
COc1ccc(-n2cnc(C#N)c2/N=C/c2ccc(O)c(O)c2O)cc1,–,57%,25%,7.3 µM,–,–,–
Cn1cnc(C#N)c1N,94.2%,54%,23%,–,–,–,–
COc1ccc(-n2cnc(C#N)c2/N=C/c2ccc(O)c(O)c2)cc1,–,61%,17%,4.1 µM,–,–,–
N#Cc1ncn(-c2ccc(O)cc2)c1N,94.8%,47%,57%,–,–,–,–
O=Cc1cc(O)c(O)c(O)c1,–,50%,38%,6 µM,–,–,–
Cn1cnc(C#N)c1/N=C/c1cc(O)c(O)c(O)c1,–,54%,44%,4.7 µM,–,–,–
N#Cc1ncn(-c2ccc(O)cc2)c1/N=C/c1c(O)cc(O)cc1O,45.9%,55%,17%,–,–,–,< 50%
N#Cc1ncn(-c2ccc(F)cc2)c1/N=C/c1cc(O)c(O)c(O)c1,–,54%,30%,5.8 µM,–,–,–
N#Cc1ncn(-c2ccc(O)cc2)c1/N=C/c1cc(O)c(O)c(O)c1,–,49%,51%,4.8 µM,< 50%,< 50%,–
N#Cc1ncn(-c2ccc(O)cc2)c1/N=C/c1ccc(O)c(O)c1O,–,38%,28%,7.2 µM,< 50%,–,–
O=Cc1ccc(O)c(O)c1O,–,46%,34%,11.6 µM,–,–,–
Cc1c(C)c2c(c(C)c1O)CCC(C)(C(=O)O)O2 (centres undefined) [TROLOX],–,53%,31%,9.5 µM,–,–,–
N#Cc1ncn(-c2ccc(F)cc2)c1N,94.1%,50%,19%,–,–,–,–
N#Cc1ncn(-c2ccc(F)cc2)c1/N=C/c1ccc(O)c(O)c1,–,58%,11%,4.4 µM,–,–,–
O=Cc1ccc(O)c(O)c1 [PROTOCATECHUALDEHYDE],–,51%,35%,5.4 µM,–,–,–
